Test results reported in ChEMBL document CHEMBL1926559, “Metabolic and electrochemical mechanisms of dimeric naphthoquinones cytotoxicity in breast cancer cells” (Bioorg Med Chem, 2011).
The source made the active and inactive calls. No cut-off for these calls is given here.

Columns and labels:
MCF7 [1] = test: Antiproliferative activity against human MCF7 cells after 4 hrs by MTT assay; assay type: functional, cell-based
Outline: (§1)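 Cells in DMEM with 10% FBS and 1% antibiotics, 37°C, 5% CO2; equal numbers plated in three or more replicates, attached overnight, then exposed to 5, 10, 20 or 50 μM (DMSO vehicle) in complete medium for 4 h. Then 0.5 mg/ml MTT for 1 h, medium replaced with PBS, absorbance at 570 nm minus 690 nm background; compared to DMSO.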

MDA-MB-453 [2] = test: Antiproliferative activity against human MDA-MB-453 cells assessed as decrease in ATP level in viable cells at >20 uM after 4 hrs by CellTiter-Glo luminescent assay relative to control; assay type: functional, cell-based
Outline: (§2)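 10,000 cells per well, treated in sextuplet with DMSO or 5, 10, 20 or 50 μM for 4 h. ATP read by CellTiter-Glo luminescence, normalized to average count of viable trypan-blue-excluding cells per condition, expressed relative to DMSO.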

MDA-MB-453 [3] = test: Antiproliferative activity against human MDA-MB-453 cells assessed as decrease in ATP level in viable cells at 20 uM after 4 hrs by CellTiter-Glo luminescent assay relative to control; assay type: functional; outline: as §2
MDA-MB-453 [4] = test: Cytotoxicity against human MDA-MB-453 cells assessed as decrease in oxygen consumption at 20 uM by Clark-type oxygen electrode analysis; assay type: functional, cell-based
Outline: (§3)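 After 3 h exposure to 20 μM compound or DMSO, cells trypsinized, PBS-washed, pelleted; 5×10⁶ cells in 0.8 mL PBS with 10% FCS placed in a Clark-type oxygen electrode chamber to measure O2 consumption; duplicate experiments.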

MCF7 [5] = test: Cytotoxicity against DCFDA-treated human MCF7 cells assessed as increase in ROS production […] by flow cytometric analysis; assay type: functional, cell-based
Outline: (§4)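 Cells preloaded with 5μM carboxy-DCFDA for 30 min, then exposed to 20 μM compound or DMSO for 2 h, collected and analysed by flow cytometry (488 nm excitation, 530 nm emission); percentage of fluorescent cells vs DMSO; triplicate samples, two separate experiments.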

MDA-MB-453 [6] = test: Antiproliferative activity against human MDA-MB-453 cells assessed as decrease in ATP level in viable cells at 10 uM after 4 hrs by CellTiter-Glo luminescent assay relative to control; assay type: functional; outline: as §2
MCF7 [7] = test: Antiproliferative activity against human MCF7 cells assessed as cell survival at 50 uM by trypan blue exclusion assay relative to control; assay type: functional; details: read-out: Survival
Outline: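 MCF-7 cells kept in DMEM with 10% fetal bovine serum and 1% antibiotics at 37°C, 5% CO2, grown at 1×10⁵ cells/mL. Cells were exposed to DMSO vehicle or DMSO-dissolved compound. Viability was scored by trypan blue exclusion cell counts, done in triplicate and given as mean ± SD. Survival was expressed relative to the DMSO control.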

MCF7 [8] = test: Cytotoxicity against human MCF7 cells assessed as decrease in oxygen consumption at 20 uM by Clark-type oxygen electrode analysis; assay type: functional, cell-based; outline: as §3
MDA-MB-453 [9] = test: Growth inhibition of human MDA-MB-453 cells by trypan blue exclusion assay; assay type: functional, cell-based
Outline: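 Viability counted by trypan blue exclusion; cells grown at 1×10⁵ cells/mL, counts done in triplicate, mean ± SD relative to DMSO.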

MDA-MB-453 [10] = test: Cytotoxicity against DCFDA-treated human MDA-MB-453 cells assessed as increase in ROS production after 30 mins by flow cytometric analysis; assay type: functional; outline: as §4
MDA-MB-453 [11] = test: Antiproliferative activity against human MDA-MB-453 cells after 4 hrs by MTT assay; assay type: functional, cell-based; outline: as §1
MCF7 [12] = test: Antiproliferative activity against human MCF7 cells assessed as decrease in ATP level in viable cells after 4 hrs by CellTiter-Glo luminescent assay relative to control; assay type: functional, cell-based; outline: as §2

| SMILES | Activity (MCF7 [1]) | Activity (MDA-MB-453 [2]) | Activity (MDA-MB-453 [3]) | Activity (MDA-MB-453 [4]) | Activity (MCF7 [5]) | Activity (MDA-MB-453 [6]) | viability at 50 µM (MCF7 [7]) | Activity (MCF7 [8]) | IC50 (MDA-MB-453 [9]) | Activity (MDA-MB-453 [10]) | Activity (MDA-MB-453 [11]) | Activity (MCF7 [12]) |
| --- | --- | --- | --- | --- | --- | --- | --- | --- | --- | --- | --- | --- |
| CC(C)=CCC[C@]1(C)C=Cc2c(ccc3c2C(=O)C(O)=C(C2=C(Cl)C(=O)c4ccccc4C2=O)C3=O)O1 | inactive | inactive | 27% | Active | inactive | inactive | 85% | inactive | 34 µM | 50% | Dose-dependent effect | inactive |
| COc1ccc2c(c1)C(=O)C(C1=C(Cl)C(=O)c3ccccc3C1=O)=C(O)C2=O | inactive | inactive | 60% | Active | inactive | 37% | 83% | inactive | 17 µM | 50% | Dose-dependent effect | inactive |
| O=C1C(O)=C(C2=C(Cl)C(=O)c3ccccc3C2=O)C(=O)c2ccccc21 | inactive | inactive | 60% | Active | inactive | 53% | 80% | inactive | 15 µM | 50% | Dose-dependent effect | inactive |
